The source of these data is ChEMBL document CHEMBL1134482, “Ether phospholipid-AZT conjugates possessing anti-HIV and antitumor cell activity. Synthesis, conformational analysis, and study of their thermal effects on membrane bilayers” (J Med Chem, 2001).

One experiment has as its system MOLT-4. Description: Inhibitory effect of compound on the proliferation of human T-lymphocyte cells Molt4/C8. Type of experiment: functional, cell-based. In outline:
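Human Molt4/C8 T-lymphoblast cells were incubated with the compound for 3 days at 37 °C. IC50 was the concentration cutting the total viable cell number by 50%.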

For experiment [1], the system named is CCRF-CEM. Nature of the experiment: Concentration required to protect CEM/0 cells against the cytopathicity of HIV-1 by 50%. Type of experiment: functional, cell-based. The following applies: Homo sapiens. In short, it runs like this:
(§1)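 CEM cells (wild-type, or TK-deficient for the HIV-2 CEM/TK- line) were infected with HIV-1 or HIV-2. EC50 was taken as the concentration protecting the cells from virus-induced cytopathicity by 50%. Values are averages of at least two separate experiments.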
(Protection from cytopathic effect is a common read-out in antiviral testing.)

For experiment [2], the system named is CCRF-CEM. Description: Concentration required to reduce CEM/0 cell viability by 50%. Type of experiment: functional. The following applies: Homo sapiens. In short, it runs like this:
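Uninfected CEM/0 T-lymphocytes were exposed to the compound. CC50 was the concentration reducing CEM cell viability by 50%. Values are averages of at least two separate experiments.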

In the next experiment the test system is CEM-TK(-). Nature of the experiment: Concentration required to protect CEM/TK cells against the cytopathicity of HIV-2 by 50%. The experiment is classed as functional, cell-based. The following applies: Homo sapiens. In short, it runs like this:
as §1

Another experiment concerns FM3A. Nature of the experiment: Inhibitory effect of compound on the proliferation of murine mammary carcinoma cells FM3A/0. Type of experiment: functional, cell-based. The following applies: Mus musculus. In outline:
(§2)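 Murine L1210/0, L1210/TK- leukemia cells or FM3A/0 mammary carcinoma cells were incubated with the compound for 2 days at 37 °C. IC50 was the concentration reducing the total number of viable cells by 50%.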

Experiment [3] relates to CCRF-CEM. Nature of the experiment: Concentration required to protect CEM/0 cells against the cytopathicity of HIV-2 by 50%. The experiment is classed as functional, cell-based. The following applies: Homo sapiens. In short, it runs like this:
as §1

A further experiment relates to L1210/TK-. Description: Inhibitory effect of compound on the proliferation of murine leukemia cells L1210/TK-. The experiment is classed as functional, cell-based. The following applies: Mus musculus. In short, it runs like this: as §2
The test system of a further experiment is L1210. Description: Inhibitory effect of compound on the proliferation of murine leukemia cells L1210/0. The experiment is classed as functional, cell-based. The following applies: Mus musculus. In short, it runs like this:
as §2

Where only a bound is given, the exact number is not on record here.

A word on the IC50: it is the concentration needed to halve the response being measured. Low values mean greater potency in that assay, high ones weaker potency in that assay. As a reminder, the EC50 is the concentration at which the effect is half-maximal. As a reminder, the CC50 is the concentration giving 50% cytotoxicity. Low readings indicate greater toxicity to the cells, high ones lower toxicity to the cells.

Turning to `CCCCCCCCCCCCCCCCOCC(COP(=O)(O)OCC1OC(n2cc(C)c(=O)[nH]c2=O)CC1N=[N+]=[N-])OC` (stereo not drawn), the IC50 in the experiment with MOLT-4 was found to be 21.4 µM; in the experiment with FM3A, 68.4 µM; with L1210/TK- it was 33.6 µM; in the experiment on L1210 it was 0.98 µM. The figures for the EC50 with CCRF-CEM [1], in the experiment on CEM-TK(-) and with CCRF-CEM [3] were 0.065 µM, over 10 µM and 0.08 µM, respectively. The molecule further gave a CC50 in the experiment on CCRF-CEM [2] of 34.3 µM.
Consider `CCCCCCCCCCCCCCCCOP(=O)(O)OCC1OC(n2cc(C)c(=O)[nH]c2=O)CC1N=[N+]=[N-]` (stereo not drawn), for which the 50% inhibitory concentration (IC50) in the experiment on MOLT-4 amounted to 144 µM; in the experiment with FM3A it was 133 µM; in the experiment on L1210/TK- it was 165 µM; in the experiment with L1210 it was 12.5 µM. Further, the EC50 in the experiment with CCRF-CEM [1] was 0.58 µM; with CEM-TK(-) it was over 50 µM; in the experiment with CCRF-CEM [3] it was 1 µM. For the same molecule, half-maximal cytotoxicity in the experiment on CCRF-CEM [2] (CC50) was put at 161 µM.
As to `Cc1cn([C@H]2C[C@H](N=[N+]=[N-])[C@@H](CO)O2)c(=O)[nH]c1=O` [ZIDOVUDINE], the half-inhibitory concentration (IC50) was 62.8 µM with MOLT-4, 203 µM with FM3A, over 500 µM with L1210/TK- and 6.18 µM with L1210. The EC50 was 0.0064 µM with CCRF-CEM [1] and over 100 µM with CEM-TK(-). This molecule also came in with a CC50 in the experiment on CCRF-CEM [2] of over 500 µM.
